Results collected from several papers.
Lines come from different studies, so protocols differ.
Target: Serine/threonine-protein kinase mTOR (MTOR, Homo sapiens, UniProt P42345)
Tested at: 1 µM

O=C(Nc1c[nH]nc1C(=O)NC1CCNCC1)c1cc(F)cc(F)c1
remaining binding (binding, competition with immobilised ligand): 100%

COc1cc(-c2cn(C3CCc4ccccc4N(CC(F)(F)F)C3=O)nn2)ccc1-n1ccc(C)n1 (centres unmarked)
remaining binding (cell-free assay, competition with immobilised ligand): 100%

CNC(=O)[C@@H]1CC[C@@H](n2c(-c3ccc4cnccc4c3)nc3ccc(C(=O)NCc4cccc(C(N)=O)c4)cc32)C1
remaining binding (binding, competition with immobilised ligand): 66%

COc1ccnn2ncc(-c3ccnc(N(C)C)n3)c12
remaining binding (binding): 95%

CNC(=O)Nc1ccc2c(c1)CC[C@@]21OC(=O)N(CC(=O)N(Cc2ccc(F)cc2)[C@@H](C)C(F)(F)F)C1=O
remaining binding (cell-free assay, competition with immobilised ligand): 92%

CCN1CCN(Cc2ccc(C(=O)Nc3ccc(C)c(Oc4ccc5c(c4)CC(=O)N5)c3)cc2C(F)(F)F)CC1
remaining binding (binding, competition with immobilised ligand): 100%

C[C@@H]1CCN(c2nccc(-c3cnn4ncccc34)n2)C1
remaining binding (binding): 97%

COc1cnc(Nc2cccc(S(N)(=O)=O)c2)nc1N1CCN(c2ccccc2)CC1
remaining binding (binding, competition with immobilised ligand): 93%

Cc1cnc(Nc2ccc(C(=O)N3CCC(N4CCCC4)CC3)cc2)nc1-c1cc2ccccc2s1
remaining binding (binding, competition with immobilised ligand): 85%

Nc1ncc2c(n1)-c1c([nH]c3ccc(C#CC4CC4)cc13)CCCC2
remaining binding (binding, competition with immobilised ligand): 100%

CN(C)c1nccc(-c2cnc3ncccn23)n1
remaining binding (binding): 79%

O=C(O)[C@H]1[C@H](Cn2nnc3ccccc3c2=O)CC[C@@H]1C(=O)c1ccc(OCCC2CCOCC2)cc1
remaining binding (cell-free assay, competition with immobilised ligand): 100%

CN(C)c1nccc(-c2cnn3ncccc23)n1
remaining binding (binding): 100%

O=C(c1ccc(Nc2ncc(Cl)c(-c3ccc(Cl)s3)n2)cc1)N1CCC(N2CCCC2)CC1
remaining binding (binding, competition with immobilised ligand): 86%

CN(C)CC#Cc1ccc(OCCCc2sc(N3CCc4cccc(C(=O)Nc5nc6ccccc6s5)c4C3)nc2C(=O)O)c(F)c1
remaining binding (cell-free assay, competition with immobilised ligand): 100%

F[C@@H]1CCN(c2nccc(-c3cnn4ncccc34)n2)C1
remaining binding (binding): 77%

CN1CCN(c2cnc3c(C4CCN(C(=O)c5ccc(OC(F)(F)F)cc5N)CC4)ncnc3c2)CC1
remaining binding (cell-free assay, competition with immobilised ligand): 78%

O=C(c1ccc(Nc2nccc(-c3cc4ccccc4s3)n2)cc1)N1CCC(N2CCCC2)CC1
remaining binding (binding, competition with immobilised ligand): 100%

CC1CCCN1c1nccc(-c2cnn3ncccc23)n1 (centres unmarked)
remaining binding (binding): 95%

CN(C)C(=O)Cn1cc(-c2nc(C3(c4ccc(-c5cnc(N)nc5)cc4)CC3)no2)cn1
remaining binding (cell-free assay, competition with immobilised ligand): 91%
